From ChEMBL document CHEMBL1142212, “Length effects in antimicrobial peptides of the (RW)n series” (Antimicrob Agents Chemother, 2007)
Converted amounts (≈) assume the structure as drawn. Peptide text beside a SMILES is read from it.

Key:
Escherichia coli [1] = experiment: Growth inhibition of Escherichia coli D31
Erythrocyte = experiment: Hemolytic activity in sheep red blood cells; format: functional, Ovis aries
Summary of the method: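 Fresh sheep erythrocyte suspension was incubated with peptide in PBS pH 7.2 at 37°C for 30 min, then centrifuged at 3,000 rpm for 10 min. Supernatant was diluted 40-fold in water and read at OD540. Buffer gave 0% and 1% Triton-X gave 100% hemolysis. HD50 is the concentration giving 50% hemolysis, taken from dose-response curves.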

Staphylococcus aureus [2] = experiment: Growth inhibition of Staphylococcus aureus ATCC BAA44
Staphylococcus aureus [3] = experiment: Antimicrobial activity against Staphylococcus aureus ATCC BAA44 after 18 hrs
Escherichia coli [4] = experiment: Antimicrobial activity against Escherichia coli D31 after 18 hrs; conditions: D31, 18 h

N=C(N)NCCC[C@H](NC(=O)[C@H](Cc1c[nH]c2ccccc12)NC(=O)[C@H](CCCNC(=N)N)NC(=O)[C@H](Cc1c[nH]c2ccccc12)NC(=O)[C@H](CCCNC(=N)N)NC(=O)[C@H](Cc1c[nH]c2ccccc12)NC(=O)[C@H](CCCNC(=N)N)NC(=O)[C@H](Cc1c[nH]c2ccccc12)NC(=O)[C@@H](N)CCCNC(=N)N)C(=O)N[C@@H](Cc1c[nH]c2ccccc12)C(N)=O
IC50 (Escherichia coli [1]): 6.2 µM
HD50 (Erythrocyte): 76 µM
IC50 (Staphylococcus aureus [2]): 3.6 µM
MBC50 (Staphylococcus aureus [3]): 6.9 µM (≈ 11.9 µg/mL)
MBC50 (Escherichia coli [4]): 7.2 µM (≈ 12.4 µg/mL)

N=C(N)NCCC[C@H](NC(=O)[C@H](Cc1c[nH]c2ccccc12)NC(=O)[C@H](CCCNC(=N)N)NC(=O)[C@H](Cc1c[nH]c2ccccc12)NC(=O)[C@H](CCCNC(=N)N)NC(=O)[C@H](Cc1c[nH]c2ccccc12)NC(=O)[C@@H](N)CCCNC(=N)N)C(=O)N[C@@H](Cc1c[nH]c2ccccc12)C(N)=O (H-RWRWRWRW-NH2)
IC50 (Escherichia coli [1]): 9.6 µM
HD50 (Erythrocyte): 100 µM
IC50 (Staphylococcus aureus [2]): 5.1 µM
MBC50 (Staphylococcus aureus [3]): 12 µM (≈ 16.6 µg/mL)
MBC50 (Escherichia coli [4]): 14 µM (≈ 19.4 µg/mL)

N=C(N)NCCC[C@H](N)C(=O)N[C@@H](Cc1c[nH]c2ccccc12)C(N)=O (H-Arg-Trp-NH2)
IC50 (Escherichia coli [1]): 4300 µM
HD50 (Erythrocyte): 8900 µM
IC50 (Staphylococcus aureus [2]): 2100 µM
MBC50 (Staphylococcus aureus [3]): 2300 µM (≈ 827 µg/mL)
MBC50 (Escherichia coli [4]): 4700 µM (≈ 1690 µg/mL)

N=C(N)NCCC[C@H](NC(=O)[C@H](Cc1c[nH]c2ccccc12)NC(=O)[C@@H](N)CCCNC(=N)N)C(=O)N[C@@H](Cc1c[nH]c2ccccc12)C(N)=O (H-RWRW-NH2)
IC50 (Escherichia coli [1]): 730 µM
HD50 (Erythrocyte): 3700 µM
IC50 (Staphylococcus aureus [2]): 210 µM
MBC50 (Staphylococcus aureus [3]): 620 µM (≈ 435 µg/mL)
MBC50 (Escherichia coli [4]): 990 µM (≈ 695 µg/mL)

N=C(N)NCCC[C@H](NC(=O)[C@H](Cc1c[nH]c2ccccc12)NC(=O)[C@H](CCCNC(=N)N)NC(=O)[C@H](Cc1c[nH]c2ccccc12)NC(=O)[C@@H](N)CCCNC(=N)N)C(=O)N[C@@H](Cc1c[nH]c2ccccc12)C(N)=O (H-RWRWRW-NH2)
IC50 (Escherichia coli [1]): 16 µM
HD50 (Erythrocyte): 210 µM
IC50 (Staphylococcus aureus [2]): 8 µM
MBC50 (Staphylococcus aureus [3]): 15 µM (≈ 15.7 µg/mL)
MBC50 (Escherichia coli [4]): 29 µM (≈ 30.3 µg/mL)
